The source made the active and inactive calls. The calls are words filed in the database; no cut-off is given here.
What was measured:
[1] = Apparent elimination half life in rabbit at 105 mg/kg, ig by HPLC analysis; type: ADME, organism-based, Oryctolagus cuniculus; design: dose 105 mg/kg, route intragastric; conditions: in vivo, po, read-out: beta t1/2 (converted)
Method in brief: (§1)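 Rabbits (n = 4), anesthetised with ether-Fluorothane 10:1, given a single 105 mg/kg dose in water (12 ml) by gastric tube. Ear-vein blood was heparinised at set times up to 24 h, mixed with methanol, centrifuged, dried, redissolved in water and assayed by C18 HPLC. Parameters came from an extravascular noncompartmental model. F = (AUCi.g./dose)/(AUCi.v./dose); CL = dose/AUC; Vss = CL × MRT.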

[2] = Total AUC in rabbit at 105 mg/kg, ig up to 24 hrs by HPLC analysis; type: ADME, organism-based, Oryctolagus cuniculus; design: time AUCmax, dose 105 mg/kg, route intragastric; conditions: in vivo, po; method in brief: as §1
[3] = Total clearance in rabbit at 105 mg/kg, ig up to 24 hrs by HPLC analysis; type: ADME, organism-based, Oryctolagus cuniculus; design: dose 105 mg/kg, route intragastric; conditions: in vivo, po; method in brief: as §1
Oryctolagus cuniculus [4] = experiment: Volume of distribution at steady state in rabbit at 105 mg/kg, ig up to 24 hrs by HPLC analysis; type: ADME, organism-based; design: dose 105 mg/kg, route intragastric; conditions: in vivo, po; method in brief: as §1
[5] = Cmax in rabbit at 105 mg/kg, ig up to 24 hrs by HPLC analysis; type: ADME, organism-based, Oryctolagus cuniculus; design: dose 105 mg/kg, route intragastric; conditions: in vivo, po; method in brief: as §1
[6] = Tmax in rabbit at 105 mg/kg, ig by HPLC analysis; type: ADME, organism-based, Oryctolagus cuniculus; design: dose 105 mg/kg, route intragastric; conditions: in vivo, po; method in brief: as §1
[7] = Mean residence time in rabbit at 105 mg/kg, ig by HPLC analysis; type: ADME, organism-based, Oryctolagus cuniculus; design: dose 105 mg/kg, route intragastric; conditions: in vivo, po; method in brief: as §1
Oryctolagus cuniculus [8] = experiment: Total AUC in rabbit at 4.3 mg/kg, iv up to 24 hrs by HPLC analysis; type: ADME, organism-based; design: time AUCmax, dose 4.3 mg/kg, route intravenous; conditions: in vivo
Method in brief: (§2)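 Rabbits (n = 4) received 4.3 mg/kg in physiological solution into the marginal ear vein over 1 min. Ear-vein blood was heparinised at set times up to 24 h, methanol-extracted and assayed by C18 HPLC with a heptafluorobutyric acid/ethanol gradient. A noncompartmental i.v. infusion model gave AUCtot, T1/2 and MRT; Vss = CL × MRT.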

Influenza A virus [9] = experiment: Antiviral activity against Influenza A virus (A/duck/Potsdam/1402-6/1986 (H5N2)) infected in MDCK cells assessed as log reduction in viral titer at 502 uM after 48 hrs […]; type: functional
Influenza B virus [10] = experiment: Antiviral activity against Influenza B virus (B/Lee/1940) infected in […] assessed as survival rate at 100 mg/kg, ig administered 1 and 24 hrs before infection and 24 to 72 hrs post infection; type: functional; conditions: route intragastric
Influenza A virus [11] = experiment: Antiviral activity against Influenza A virus H3N2 (A/Victoria/35/72) infected in MDCK cells assessed as log reduction in viral titer at 502 uM after 48 hrs […]; type: functional
Method in brief: (§3)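 MDCK monolayers in MEM with 10% FBS at 37°C under 5% CO2 were infected with allantoic-fluid virus diluted 10−1 to 10−7. Aqueous test compound was added after 1 h adsorption. Virus yield was read at 48 h by haemagglutination with 0.5% chicken erythrocytes, and titres also by plaque assay. Each concentration was run in duplicate.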

H3N2 subtype [12] = experiment: Antiviral activity against Influenza A virus (A/Aichi/2/1968(H3N2)) infected in […] assessed as survival rate at 100 mg/kg, ig administered 1 and 24 hrs before infection and 24 to 72 hrs post infection; type: functional; conditions: route intragastric
H3N2 subtype [13] = experiment: Antiviral activity against Influenza A virus (A/Aichi/2/1968(H3N2)) infected in […] assessed as survival rate at 50 mg/kg, ig administered 1 and 24 hrs before infection and 24 to 72 hrs post infection; type: functional; conditions: route intragastric
Influenza B virus [14] = experiment: Antiviral activity against Influenza B virus (B/Lee/1940) infected in […] assessed as survival rate at 50 mg/kg, ig administered 1 and 24 hrs before infection and 24 to 72 hrs post infection; type: functional; conditions: route intragastric
Influenza A virus [15] = experiment: Antiviral activity against Influenza A virus (A/Hong Kong/1073/99(H9N2)) infected in MDCK cells assessed as log reduction in viral titer at 502 uM after 48 hrs […]; type: functional
Oryctolagus cuniculus [16] = experiment: Volume of distribution at steady state in rabbit at 4.3 mg/kg, iv up to 24 hrs by HPLC analysis; type: ADME, organism-based; design: dose 4.3 mg/kg, route intravenous; conditions: in vivo; method in brief: as §2
Influenza A virus [17] = experiment: Antiviral activity against Influenza A virus/H7N3 (A/Mallard/NT/12/02) infected in MDCK cells assessed as log reduction in viral titer at 502 uM after 48 hrs by MTT assay; type: functional
Influenza A virus [18] = experiment: Antiviral activity against Influenza A virus (A/Vietnam/1194/2004 (H5N1)) infected in MDCK cells assessed as log reduction in viral titer at 502 uM after 48 hrs […]; type: functional
Influenza A virus [19] = experiment: Antiviral activity against Influenza A virus H3N2 (A/Victoria/35/72) infected in human HuH7 cells assessed as log reduction in viral titer at 1000 ug/ml; type: functional, Huh-7
Influenza A virus [20] = experiment: Antiviral activity against Influenza A virus (A/duck/Potsdam/1402-6/1986 (H5N2)) infected in MDCK cells assessed as log reduction in viral titer at 960 uM after 48 hrs by MTT assay; type: functional
H3N2 subtype [21] = experiment: Antiviral activity against Influenza A virus (A/Aichi/2/1968(H3N2)) infected in […] at 100 to 150 mg/kg, ig administered 1 hr before infection; type: functional, organism-based
Influenza A virus [22] = experiment: Antiviral activity against Influenza A virus (A/Vietnam/1194/2004 (H5N1)) infected in MDCK cells assessed as log reduction in viral titer at 960 uM after 48 hrs […]; type: functional
[23] = Cytotoxicity against MDCK cells after 48 hrs by MTT assay; type: cell-based, Canis lupus familiaris; conditions: dog
Method in brief: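 Cytotoxicity was measured on uninfected MDCK monolayers grown in MEM with 10% FBS and penicillin/streptomycin at 37°C under 5% CO2. Viability was read by MTT and expressed as CC50.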

Influenza A virus [24] = experiment: Antiviral activity against Influenza A virus H3N2 (A/Victoria/35/72) infected in HEK293T cells assessed as log reduction in viral titer at 1000 ug/ml; type: functional, HEK-293T
Influenza B virus [25] = experiment: Antiviral activity against Influenza B virus (B/Lee/1940) infected in […] assessed as survival rate at 150 mg/kg, ig administered 1 and 24 hrs before infection and 24 to 72 hrs post infection; type: functional; conditions: route intragastric
Influenza A virus [26] = experiment: Antiviral activity against Influenza A virus/H7N3 (A/Mallard/NT/12/02) infected in MDCK cells assessed as log reduction in viral titer at 960 uM after 48 hrs by MTT assay; type: functional
[27] = Toxicity against ig dosed rabbit; type: organism-based, Oryctolagus cuniculus; conditions: in vivo, po
Influenza B virus [28] = experiment: Antiviral activity against Influenza B virus (B/Lee/1940) infected in […] at 100 to 150 mg/kg, ig administered after 24 hrs post infection; type: functional, organism-based
Influenza A virus [29] = experiment: Antiviral activity against Influenza A virus (A/Hong Kong/1073/99(H9N2)) infected in MDCK cells assessed as log reduction in viral titer at 960 uM after 48 hrs […]; type: functional
Influenza A virus [30] = experiment: Antiviral activity against Influenza A virus H3N2 (A/Victoria/35/72) infected in MDCK cells assessed as log reduction in viral titer at 960 uM after 48 hrs […]; type: functional; method in brief: as §3
Influenza A virus [31] = experiment: Antiviral activity against Influenza A virus H3N2 (A/Victoria/35/72) infected in MDCK cells assessed as log reduction in viral titer at 385 uM after 48 hrs […]; type: functional; method in brief: as §3
H3N2 subtype [32] = experiment: Antiviral activity against Influenza A virus (A/Aichi/2/1968(H3N2)) infected in […] at 100 to 150 mg/kg, ig administered after 24 hrs post infection; type: functional, organism-based
Influenza A virus [33] = experiment: Antiviral activity against Influenza A virus H7N3 (A/Mallard/NT/12/02) infected in MDCK cells assessed as log reduction in viral titer at 385 uM after 48 hrs […]; type: functional
[34] = Toxicity against ip dosed rabbit; type: organism-based, Oryctolagus cuniculus; conditions: in vivo
Influenza B virus [35] = experiment: Antiviral activity against Influenza B virus (B/Lee/1940) infected in […] at 100 to 150 mg/kg, ig administered 24 hrs before infection; type: functional, organism-based
Influenza A virus [36] = experiment: Antiviral activity against Influenza A virus (A/duck/Potsdam/1402-6/1986 (H5N2)) infected in MDCK cells assessed as log reduction in viral titer at 385 uM after 48 hrs […]; type: functional
Influenza A virus [37] = experiment: Antiviral activity against Influenza A virus (A/Hong Kong/1073/99(H9N2)) infected in MDCK cells assessed as log reduction in viral titer at 385 uM after 48 hrs […]; type: functional
Influenza B virus [38] = experiment: Antiviral activity against Influenza B virus (B/Lee/1940) infected in rabbit at 100 to 150 mg/kg, ig administered after 48 hrs post infection; type: functional, organism-based
H3N2 subtype [39] = experiment: Antiviral activity against Influenza A virus (A/Aichi/2/1968(H3N2)) infected in […] at 100 to 150 mg/kg, ig administered after 48 hrs post infection; type: functional, organism-based
[40] = Bioavailability in rabbit at 105 mg/kg, ig up to 24 hrs by HPLC analysis; type: ADME, organism-based, Oryctolagus cuniculus; conditions: in vivo, po; method in brief: as §1
Influenza A virus [41] = experiment: Antiviral activity against Influenza A virus (A/Vietnam/1194/2004 (H5N1)) infected in MDCK cells assessed as log reduction in viral titer at 385 uM after 48 hrs […]; type: functional
H3N2 subtype [42] = experiment: Antiviral activity against Influenza A virus (A/Aichi/2/1968(H3N2)) infected in […] at 100 to 150 mg/kg, ig administered 24 hrs before infection; type: functional, organism-based
Influenza B virus [43] = experiment: Antiviral activity against Influenza B virus (B/Lee/1940) infected in […] at 100 to 150 mg/kg, ig administered 1 hr before infection; type: functional, organism-based

CSc1nc2[nH]nc(N)c(=O)n2n1
half-life [1]: 0.97 h
AUC at 24 h [2]: 690 ng·h/mL
CL/F [3]: 740 mL/min/kg
Vdss (Oryctolagus cuniculus [4]): 58.5 L/kg
Cmax [5]: 140 ng/mL
Tmax [6]: 3 h
MRT [7]: 4.14 h

CC(N)C12CC3CC(CC(C3)C1)C2 (configuration not stated) [RIMANTADINE]
AUC (Oryctolagus cuniculus [8]): 1200 ng·h/mL
FC (Influenza A virus [9]): 2
Activity (Influenza B virus [10]): 20%
FC (Influenza A virus [11]): 5
Activity (H3N2 subtype [12]): 85%
Activity (H3N2 subtype [13]): 80%
Activity (Influenza B virus [14]): 15%
FC (Influenza A virus [15]): 0.75
Vdss (Oryctolagus cuniculus [16]): 1.2 L/kg
FC (Influenza A virus [17]): 3
FC (Influenza A virus [18]): 1

CSc1nc2[n-]nc([N+](=O)[O-])c(=O)n2n1.O.O.[Na+] [TRIAZAVIRINE]
FC (Influenza A virus [19]): <0.75
FC (Influenza A virus [20]): 1.6
Activity (H3N2 subtype [21]): Active
FC (Influenza A virus [22]): 2.25
CC50 at 48 h [23]: > 8 mM
FC (Influenza A virus [24]): <0.75
Activity (Influenza B virus [25]): 65%
half-life [1]: 1.1 h
FC (Influenza A virus [26]): 3.5
LD50 [27]: 2200 mg/kg
Activity (Influenza B virus [28]): Active
FC (Influenza A virus [29]): 0.5
FC (Influenza A virus [30]): 1
FC (Influenza A virus [31]): 1
Activity (H3N2 subtype [32]): Active
AUC at 24 h [2]: 3100 ng·h/mL
FC (Influenza A virus [33]): 0.25
CL/F [3]: 617 mL/min/kg
Activity (Influenza B virus [10]): 65%
LD50 [34]: 1400 mg/kg
Activity (Influenza B virus [35]): Active
Vdss (Oryctolagus cuniculus [4]): 83.5 L/kg
FC (Influenza A virus [36]): 0.5
Cmax [5]: 1100 ng/mL
FC (Influenza A virus [37]): 0
Activity (Influenza B virus [38]): Active
Activity (H3N2 subtype [39]): Active
bioavailability [40]: 12.5%
FC (Influenza A virus [41]): 2
Activity (H3N2 subtype [12]): 70%
Activity (H3N2 subtype [42]): Active
Tmax [6]: 0.4 h
Activity (Influenza B virus [43]): Active
MRT [7]: 2.3 h
